From ChEMBL document CHEMBL1153639, “A facile synthesis and antimycobacterial evaluation of novel spiro-pyrido-pyrrolizines and pyrrolidines” (2009)
Converted amounts (≈) assume the structure as drawn.

Columns and labels:
[1] = system: Mycolicibacterium smegmatis; assay: Antimycobacterial against Mycobacterium smegmatis MC2 by agar dilution method; format: functional
Procedure, shortened: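 MIC read by agar dilution, run in triplicate against M. smegmatis MC², screened in parallel with M. tuberculosis and an MDR-TB clinical isolate.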

[2] = system: Mycobacterium tuberculosis; assay: Antimycobacterial against Mycobacterium tuberculosis H37Rv by agar dilution method; format: functional
Procedure, shortened: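 MIC read by agar dilution against M. tuberculosis H37Rv, run in triplicate.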

In the case of `COc1ccc([C@H]2[C@H](c3ccccc3)N[C@@]3(C(=O)Nc4ccccc43)[C@@]23CN(C)CCC3=O)cc1`, the MIC [1] is reported as 53.5 µM (≈ 25 µg/mL) and the MIC [2] is reported as 26.7 µM (≈ 12.5 µg/mL).
For `Cc1ccc([C@H]2[C@@H]3CCCN3[C@@]3(C(=O)Nc4ccccc43)[C@@]23CN(C)CCC3=O)cc1`, the MIC [1] was 15 µM (≈ 6.25 µg/mL) and the MIC [2] was 7.53 µM (≈ 3.13 µg/mL).
Molecule `COc1ccc([C@H]2[C@@H]3CCCN3[C@@]3(C(=O)Nc4ccccc43)[C@@]23CN(C)CCC3=O)cc1` has an MIC [1] of 57.9 µM (≈ 25 µg/mL) and an MIC [2] of 14.5 µM (≈ 6.25 µg/mL).
With `COc1ccc([C@H]2CN(C)[C@@]3(C(=O)Nc4ccccc43)[C@@]23CN(C)CCC3=O)cc1` the MIC [1] was 61.6 µM (≈ 25 µg/mL) and the MIC [2] was 30.8 µM (≈ 12.5 µg/mL).
For `CN1CCC(=O)[C@]2(C1)[C@@H](c1cccc(F)c1)[C@H](c1ccccc1)N[C@@]21C(=O)Nc2ccccc21`, the MIC [1] was 54.9 µM (≈ 25 µg/mL) and the MIC [2] was 6.87 µM (≈ 3.13 µg/mL).
For `Cc1ccc([C@H]2CN(C)[C@@]3(C(=O)Nc4ccccc43)[C@@]23CN(C)CCC3=O)cc1`, the MIC [1] was 32.1 µM (≈ 12.5 µg/mL) and the MIC [2] was 16.1 µM (≈ 6.25 µg/mL).
`CN1CCC(=O)[C@]2(C1)[C@@H](c1ccc(Cl)cc1Cl)[C@H](c1ccccc1)N[C@@]21C(=O)Nc2ccccc21` gave an MIC [1] of 98.7 µM (≈ 50 µg/mL) and an MIC [2] of 12.3 µM (≈ 6.25 µg/mL).
For `CN1CCC(=O)[C@]2(C1)[C@@H](c1ccccc1Cl)CN(C)[C@@]21C(=O)Nc2ccccc21`, the MIC [1] was 30.5 µM (≈ 12.5 µg/mL) and the MIC [2] was 7.64 µM (≈ 3.13 µg/mL).
`CN1CCC(=O)[C@]2(C1)[C@@H](c1ccc(Cl)cc1Cl)[C@@H]1CCCN1[C@@]21C(=O)Nc2ccccc21` was tested, and the MIC [1] was 53.1 µM (≈ 25 µg/mL) and the MIC [2] was 3.32 µM (≈ 1.56 µg/mL).
`CN1CCC(=O)[C@]2(C1)[C@@H](c1cccc(F)c1)CN(C)[C@@]21C(=O)Nc2ccccc21` showed an MIC [1] of 63.5 µM (≈ 25 µg/mL) and an MIC [2] of 7.95 µM (≈ 3.13 µg/mL).
`CN1CCC(=O)[C@]2(C1)[C@@H](c1ccc(Cl)cc1Cl)CN(C)[C@@]21C(=O)Nc2ccccc21` was tested, and the MIC [1] was 56.3 µM (≈ 25 µg/mL) and the MIC [2] was 1.76 µM (≈ 0.782 µg/mL).
Molecule `Cc1ccc([C@H]2[C@H](c3ccccc3)N[C@@]3(C(=O)Nc4ccccc43)[C@@]23CN(C)CCC3=O)cc1` has an MIC [1] of 111 µM (≈ 50 µg/mL) and an MIC [2] of 27.7 µM (≈ 12.5 µg/mL).
Molecule `CN1CCC(=O)[C@]2(C1)[C@@H](c1ccccc1Cl)[C@@H]1CCCN1[C@@]21C(=O)Nc2ccccc21` has an MIC [1] of 28.7 µM (≈ 12.5 µg/mL) and an MIC [2] of 3.58 µM (≈ 1.56 µg/mL).
`CN1CCC(=O)[C@]2(C1)[C@@H](c1cccc(F)c1)[C@@H]1CCCN1[C@@]21C(=O)Nc2ccccc21` showed an MIC [1] of 29.8 µM (≈ 12.5 µg/mL) and an MIC [2] of 7.46 µM (≈ 3.13 µg/mL).
In the case of `CN1CCC(=O)[C@]2(C1)[C@@H](c1ccccc1Cl)[C@H](c1ccccc1)N[C@@]21C(=O)Nc2ccccc21`, the MIC [1] is reported as 53 µM (≈ 25 µg/mL) and the MIC [2] is reported as 13.2 µM (≈ 6.25 µg/mL).
`CC[C@@H](CO)NCCN[C@@H](CC)CO` [ETHAMBUTOL] was tested, and the MIC [1] was 122 µM (≈ 25 µg/mL) and the MIC [2] was 7.64 µM (≈ 1.56 µg/mL).
`NNC(=O)c1ccncc1` [ISONIAZID] gave an MIC [1] of 45.6 µM (≈ 6.25 µg/mL) and an MIC [2] of 0.39 µM (≈ 0.0535 µg/mL).
`NC(=O)c1cnccn1` [PYRAZINAMIDE] was tested, and the MIC [1] was 406 µM (≈ 50 µg/mL) and the MIC [2] was 50.8 µM (≈ 6.25 µg/mL).
